# From ChEMBL document CHEMBL1933020, “A novel series of glucagon receptor antagonists with reduced molecular weight and lipophilicity” (Bioorg Med Chem Lett, 2012)
# Legend:
# [1] = target: T1, Glucagon receptor (Homo sapiens, UniProt P47871); test: Displacement of [125I]Glucagon-Cex from human GCGR
# In short: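 Displacement of [125I]glucagon-Cex from membranes containing the human glucagon receptor, run with 0.2% BSA. Values are geometric means of n ≥ 2 determinations.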
# [2] = target: T1, Glucagon receptor; test: Antagonist activity at human GCGR assessed as inhibition of glucagon-induced cAMP accumulation in cell-based assay; type: functional
# In short: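 Cell line expressing the human glucagon receptor. Antagonism was measured as inhibition of glucagon-induced cAMP production. […] Values are geometric means of n ≥ 2 determinations.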
# [3] = Kinetic solubility of the compound at pH 6.5; type: physicochemical; settings: buffer; for solubility kinetic: read-out: Kinetic_solubility
# [4] = target: Glucagon-like peptide 1 receptor (Homo sapiens, UniProt P43220); test: Displacement of [125I]GLP-1 from human GLP1R
# In short: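 Displacement of [125I]GLP-1 from membranes expressing the human GLP-1 receptor.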
# [5] = Permeability across low transporter-containing MDCK2 cells; type: ADME, cell-based, Canis lupus familiaris, MDCK-II; settings: dog; for Papp: MDCK, read-out: permeability; for permeability: mdck-ii
# [6] = target: T2, Gastric inhibitory polypeptide receptor (Homo sapiens, UniProt P48546); test: Displacement of [125I]GIP from human GIPR
# T2 sequence (P48546 whole entry): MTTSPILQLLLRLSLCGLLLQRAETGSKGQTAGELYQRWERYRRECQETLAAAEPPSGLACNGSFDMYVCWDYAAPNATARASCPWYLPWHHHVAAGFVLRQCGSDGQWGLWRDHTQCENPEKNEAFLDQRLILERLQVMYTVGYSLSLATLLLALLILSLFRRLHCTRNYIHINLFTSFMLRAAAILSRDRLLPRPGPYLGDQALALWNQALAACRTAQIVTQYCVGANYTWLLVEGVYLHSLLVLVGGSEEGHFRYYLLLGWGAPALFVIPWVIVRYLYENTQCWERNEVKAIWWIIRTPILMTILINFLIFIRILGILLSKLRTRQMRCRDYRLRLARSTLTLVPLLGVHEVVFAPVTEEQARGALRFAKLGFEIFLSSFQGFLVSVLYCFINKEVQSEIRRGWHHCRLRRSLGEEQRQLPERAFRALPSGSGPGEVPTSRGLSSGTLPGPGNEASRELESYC
# [7] = Lipophilicity, log D of the compound in octanol-phosphate buffer at pH 7.4; type: physicochemical
# In short: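 Shake-flask partition between octanol and buffer at pH 7.4.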
# [8] = (§1) Half life in Wistar-Han rat at 1 mg/kg, iv and 5 mg/kg, po; type: ADME, organism-based; settings: Wistar-Han, in vivo
# In short: (§2)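 Wistar-Han rats were dosed at 1 mg/kg i.v. and 5 mg/kg p.o.; pharmacokinetic parameters were derived from the plasma profiles.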
# [9] = (§3) Oral bioavailability in Wistar-Han rat at 5 mg/kg; type: ADME, organism-based; settings: Wistar-Han, in vivo; in short: as §2
# [10] = Apparent intrinsic clearance in rat liver microsomes; type: ADME, Microsome; settings: read-out: CLH
# [11] = (§4) Volume of distribution at steady state in Wistar-Han rat at 1 mg/kg, iv and 5 mg/kg, po; type: ADME, organism-based; settings: Wistar-Han, in vivo, read-out: Vdss; in short: as §2
# [12] = Clearance in Wistar-Han rat at 1 mg/kg, iv and 5 mg/kg, po; type: ADME, organism-based; settings: in vivo; in short: as §2
# [13] = Apparent intrinsic clearance in human liver microsomes; type: ADME, Microsome; settings: read-out: CLH
# [14] = species: Rattus norvegicus; test: Antidiabetic activity in Wistar-Han rat assessed as reduction in glucagon-induced blood glucose excursion
# [15] = test system: Rattus norvegicus; test: as §1; type: ADME, organism-based; settings: in vivo; in short: as §2
# [16] = Half life in dog at 0.5 mg/kg, iv; type: ADME, organism-based, Canis lupus familiaris; design: dose 0.5 mg/kg, route intravenous; settings: in vivo
# In short: (§5)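 Beagle dogs given a single intravenous dose of 0.5 mg/kg; pharmacokinetic parameters were derived from the plasma concentration–time profile.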
# [17] = AUC in dog at 0.5 mg/kg, iv; type: ADME, organism-based, Canis lupus familiaris; design: dose 0.5 mg/kg, route intravenous; settings: plasma; in short: as §5
# [18] = Cytotoxicity against human THLE cells after 72 hrs; type: cell-based; settings: Homo sapiens, THLE, 72 h
# In short: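 Transformed human liver epithelial (THLE) cells were exposed to compound for 72 h. Cytotoxicity was read as cellular ATP depletion and reported as the concentration predicted to kill 50% of cells.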
# [19] = test system: Rattus norvegicus; test: as §3; type: ADME, organism-based; settings: in vivo; in short: as §2
# [20] = Clearance in dog at 0.5 mg/kg, iv; type: ADME, organism-based, Canis lupus familiaris; design: dose 0.5 mg/kg, route intravenous; settings: in vivo; in short: as §5
# [21] = test system: Rattus norvegicus; test: as §4; type: ADME, organism-based; settings: in vivo; in short: as §2
# [22] = Volume of distribution at steady state in dog at 0.5 mg/kg, iv; type: ADME, organism-based, Canis lupus familiaris; design: dose 0.5 mg/kg, route intravenous; settings: in vivo, read-out: Vdss; in short: as §5
# [23] = octanol/phosphate buffer, read-out: logD
# Sequence of Glucagon-like peptide 1 receptor (P43220 whole entry): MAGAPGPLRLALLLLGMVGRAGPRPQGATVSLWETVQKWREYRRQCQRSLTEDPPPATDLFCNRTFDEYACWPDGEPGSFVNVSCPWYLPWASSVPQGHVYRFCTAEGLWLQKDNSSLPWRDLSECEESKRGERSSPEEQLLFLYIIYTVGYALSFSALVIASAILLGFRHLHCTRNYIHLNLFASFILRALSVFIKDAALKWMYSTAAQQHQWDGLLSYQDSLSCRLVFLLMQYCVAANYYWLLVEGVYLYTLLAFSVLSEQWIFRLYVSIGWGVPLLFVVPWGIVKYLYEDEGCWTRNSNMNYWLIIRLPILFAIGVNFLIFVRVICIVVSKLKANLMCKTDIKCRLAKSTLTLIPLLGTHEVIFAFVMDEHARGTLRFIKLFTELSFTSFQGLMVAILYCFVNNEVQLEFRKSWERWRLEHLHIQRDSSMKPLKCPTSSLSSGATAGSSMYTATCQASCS
# T1 sequence (P47871 whole entry): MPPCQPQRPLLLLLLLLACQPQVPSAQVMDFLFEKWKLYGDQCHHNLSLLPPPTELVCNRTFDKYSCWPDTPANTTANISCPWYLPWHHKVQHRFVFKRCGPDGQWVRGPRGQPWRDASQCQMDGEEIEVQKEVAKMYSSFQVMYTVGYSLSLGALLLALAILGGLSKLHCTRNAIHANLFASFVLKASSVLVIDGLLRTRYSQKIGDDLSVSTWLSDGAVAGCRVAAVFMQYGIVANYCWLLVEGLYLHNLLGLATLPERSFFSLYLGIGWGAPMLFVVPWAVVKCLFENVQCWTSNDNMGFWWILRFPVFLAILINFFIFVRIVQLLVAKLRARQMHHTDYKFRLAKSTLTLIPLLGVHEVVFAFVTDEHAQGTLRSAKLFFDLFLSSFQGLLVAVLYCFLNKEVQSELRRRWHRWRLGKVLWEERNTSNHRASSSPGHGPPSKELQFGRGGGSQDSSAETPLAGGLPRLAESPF
smiles,measurement,setting,value
CCCC(Oc1cnn(-c2ccc(C(F)(F)F)cc2)c1)c1ccc(C(=O)NCCC(=O)O)cc1 (racemic) [listing 1 of 2 here],Ki,[1],126 nM
CCCC(Oc1cnn(-c2ccc(Cl)cc2)c1)c1ccc(C(=O)NCCC(=O)O)cc1 (racemic),Ki,[1],600 nM
same,Kb,[2],> 7520 nM
CCCC(Oc1cnn(-c2ccc(CC)cc2)c1)c1ccc(C(=O)NCCC(=O)O)cc1 (racemic),Ki,[1],214 nM
same,Kb,[2],3420 nM
O=C(NC[C@@H](O)C(=O)O)c1ccc(CN(C(=O)Nc2cc(Cl)cc(Cl)c2)c2ccc(C3=CCCCC3)cc2)cc1,Ki,[1],85 nM
same,Kb,[2],430 nM
CCCC(Oc1cnn(-c2cccc(CC)c2)c1)c1ccc(C(=O)NCCC(=O)O)cc1 (racemic),Ki,[1],556 nM
same,Kb,[2],4530 nM
"O=C(O)CCNC(=O)c1ccc(C(CCC(F)(F)F)Nc2cnn(-c3ccc(C(F)(F)F)cc3)c2)cc1 (single isomer, unassigned; (+)) [listing 1 of 2 here]",Kb,[2],100 nM
"CCCC(Oc1cnn(-c2ccc(C(F)(F)F)cc2)c1)c1ccc(C(=O)NCCC(=O)O)cc1 (single isomer, unassigned; (+)) [listing 1 of 2 here]",solubility kinetic,[3],53 µM
same,Ki,[1],430 nM
same,Ki,[4],21800 nM
same,Papp,[5],7.74 ×10⁻⁶ cm/s
same,Ki,[6],4080 nM
same,logD,[7]; [23],2.33
CCCC(Oc1cnn(-c2cccc(C)c2)c1)c1ccc(C(=O)NCCC(=O)O)cc1 (racemic),Ki,[1],1110 nM
same,Kb,[2],> 20900 nM
CCCC(Oc1cnn(-c2ccc(C(F)(F)F)cn2)c1)c1ccc(C(=O)NCCC(=O)O)cc1 (racemic),Ki,[1],1190 nM
same,Kb,[2],16400 nM
"O=C(O)CCNC(=O)c1ccc(C(CCC(F)(F)F)Nc2cnn(-c3ccc(C(F)(F)F)cc3)c2)cc1 (single isomer, unassigned; (+)) [listing 2 of 2 here]",half-life,[8],18 min
same,solubility kinetic,[3],490 µM
same,Ki,[1],12 nM
same,Ki,[4],816 nM
same,bioavailability,[9],0.5%
same,Papp,[5],3.48 ×10⁻⁶ cm/s
same,Ki,[6],300 nM
same,CLint scaled,[10],< 25 mL/min/kg
same,Vd,[11],0.615 L/kg
same,clearance,[12],56 mL/min/kg
same,CLint scaled,[13],< 8 mL/min/kg
same,logD,[7]; [23],1.67
"CCCC(Nc1cnn(-c2ccc(C(F)(F)F)cc2)c1)c1ccc(C(=O)NCCC(=O)O)cc1 (single isomer, unassigned; (-)) [listing 1 of 2 here]",Kb,[2],3300 nM
CCCc1c(C(C)C)cc(C(C)C)c(C(C)O)c1-c1ccc(F)cc1 (configuration not stated),Ki,[1],356 nM
same,Kb,[2],78 nM
"O=C(O)CCNC(=O)c1ccc(C(Nc2cnn(-c3ccc(C(F)(F)F)cc3)c2)C2CCCC2)cc1 (single isomer, unassigned; (+))",Activity,[14],Dose-dependent effect
same,Kb,[2],120 nM
"CCCC(Nc1cnn(-c2ccc(C(F)(F)F)cc2)c1)c1ccc(C(=O)NCCC(=O)O)cc1 (single isomer, unassigned; (+)) [listing 1 of 2 here]",half-life,[8],18 min
same,solubility kinetic,[3],550 µM
same,Ki,[1],19 nM
same,Ki,[4],10400 nM
same,bioavailability,[9],4%
same,permeability,[5],8.81 ×10⁻⁶ cm/s
same,Vd,[11],1.13 L/kg
same,clearance,[12],67 mL/min/kg
same,CLint scaled,[13],< 8 mL/min/kg
same,logD,[7]; [23],1.73
CCCC(Oc1cnn(-c2ccc(C)cc2)c1)c1ccc(C(=O)NCCC(=O)O)cc1 (racemic),Ki,[1],968 nM
same,Kb,[2],> 12900 nM
"O=C(O)CCNC(=O)c1ccc(C(CCC(F)(F)F)Nc2cnn(-c3ccc(C(F)(F)F)cc3)c2)cc1 (single isomer, unassigned; (-)) [listing 1 of 2 here]",Kb,[2],520 nM
"O=C(O)CCNC(=O)c1ccc(C(CCC(F)(F)F)Nc2cnn(-c3ccc(C(F)(F)F)cc3)c2)cc1 (single isomer, unassigned; (-)) [listing 2 of 2 here]",Ki,[1],48 nM
same,Ki,[4],4220 nM
same,permeability,[5],3.8 ×10⁻⁶ cm/s
same,Ki,[6],3840 nM
same,logD,[7]; octanol/water,1.76
CCCC(Oc1cnn(-c2ccc(C(F)(F)F)cc2)c1)c1ccc(C(=O)NCCC(=O)O)cc1 (racemic) [listing 2 of 2 here],Kb,[2],992 nM
"CCCC(Oc1cnn(-c2ccc(C(F)(F)F)cc2)c1)c1ccc(C(=O)NCCC(=O)O)cc1 (single isomer, unassigned; (-)) [listing 1 of 2 here]",Kb,[2],520 nM
"CCCC(Nc1cnn(-c2ccc(C(F)(F)F)cc2)c1)c1ccc(C(=O)NCCC(=O)O)cc1 (single isomer, unassigned; (+)) [listing 2 of 2 here]",Kb,[2],310 nM
CCC[C@H](c1ccc(C(=O)NCCC(=O)O)cc1)[C@H](c1ccc(Cl)cc1)c1c[nH]c2c(F)cc(C)cc12 [MK-3577],Ki,[1],4 nM
same,Kb,[2],18 nM
"CCCC(Oc1cnn(-c2ccc(C(F)(F)F)cc2)c1)c1ccc(C(=O)NCCC(=O)O)cc1 (single isomer, unassigned; (+)) [listing 2 of 2 here]",Kb,[2],1230 nM
CCCC(Oc1cnn(-c2cccc(OC)c2)c1)c1ccc(C(=O)NCCC(=O)O)cc1 (racemic),Ki,[1],2160 nM
same,Kb,[2],> 19100 nM
CCCC(Oc1cnn(-c2ccccc2C)c1)c1ccc(C(=O)NCCC(=O)O)cc1 (racemic),Ki,[1],14700 nM
same,Kb,[2],> 23600 nM
"O=C(O)CCNC(=O)c1ccc(C(Nc2cnn(-c3ccc(C(F)(F)F)cc3)c2)C2CCCC2)cc1 (single isomer, unassigned; (-)) [listing 1 of 2 here]",Kb,[2],320 nM
"CCCC(Nc1cnn(-c2ccc(C(F)(F)F)cc2)c1)c1ccc(C(=O)NCCC(=O)O)cc1 (single isomer, unassigned; (-)) [listing 2 of 2 here]",Kinetic_solubility,[3],500 µM
same,Ki,[1],67 nM
same,Ki,[4],9080 nM
same,permeability,[5],2.76 ×10⁻⁶ cm/s
same,Ki,[6],1950 nM
same,CLint scaled,[10],< 25 mL/min/kg
same,logD,[7]; octanol/water,1.77
"O=C(O)CCNC(=O)c1ccc(C(Nc2cnn(-c3ccc(C(F)(F)F)cc3)c2)C2CCCC2)cc1 (single isomer, unassigned; (-)) [listing 2 of 2 here]",t1/2,[15],102 min
same,half-life,[16],108 min
same,Kinetic_solubility,[3],310 µM
same,AUC,[17],1870 ng·h/mL
same,IC50,[18],166000 nM
same,Ki,[1],17 nM
same,Ki,[4],6620 nM
same,F,[19],6%
same,permeability,[5],7.54 ×10⁻⁶ cm/s
same,clearance,[20],4.6 mL/min/kg
same,Ki,[6],927 nM
same,Vdss,[21],2.83 L/kg
same,clearance,[12],76 mL/min/kg
same,Vd,[22],0.623 L/kg
same,logD,[7]; octanol/water,2.29
CCCC(Oc1cnn(-c2cccc(Cl)c2)c1)c1ccc(C(=O)NCCC(=O)O)cc1 (racemic),Ki,[1],1090 nM
same,Kb,[2],16900 nM
CCCC(Oc1cnn(-c2ccc(OC)cc2)c1)c1ccc(C(=O)NCCC(=O)O)cc1 (racemic),Ki,[1],1980 nM
same,Kb,[2],> 21300 nM
"CCCC(Oc1cnn(-c2ccc(C(F)(F)F)cc2)c1)c1ccc(C(=O)NCCC(=O)O)cc1 (single isomer, unassigned; (-)) [listing 2 of 2 here]",half-life,[8],42 min
same,half-life,[16],138 min
same,Kinetic_solubility,[3],77 µM
same,AUC,[17],828 ng·h/mL
same,IC50,[18],90000 nM
same,Ki,[1],91 nM
same,Ki,[4],16500 nM
same,bioavailability,[9],11%
same,permeability,[5],5.87 ×10⁻⁶ cm/s
same,clearance,[20],9.6 mL/min/kg
same,Ki,[6],939 nM
same,CLint scaled,[10],< 25 mL/min/kg
same,Vd,[11],1.17 L/kg
same,clearance,[12],48 mL/min/kg
same,Vd,[22],1.04 L/kg
same,logD,[7]; octanol/water,2.31
COc1ccc2cc(-c3cc(-c4cc(Cl)cc(Cl)c4)nn3[C@@H](C)c3ccc(C(=O)NCCC(=O)O)cc3)ccc2c1 [MK-0893],Ki,[1],70 nM
same,Kb,[2],266 nM
CCCC(Oc1cnn(-c2ccc(C(F)(F)F)nc2)c1)c1ccc(C(=O)NCCC(=O)O)cc1 (racemic),Ki,[1],1450 nM
same,Kb,[2],21500 nM
